Test results: ChEMBL document CHEMBL1133575 (J Med Chem, 2000)

Legend:
[1] = target: Sodium-dependent dopamine transporter (Homo sapiens, UniProt Q01959); test: Binding Affinity to cocaine site of dopamine transporter in caudate nuclei which was homogenized and incubated with [3H]mazindol.
[2] = target: T1, Sodium-dependent dopamine transporter (Rattus norvegicus, UniProt P23977); test: Inhibition of [3H]DA Uptake at dopamine transporter in rat cortex was measured by liquid scintillation spectrometry; format: tissue-based
T1 sequence (P23977 whole entry): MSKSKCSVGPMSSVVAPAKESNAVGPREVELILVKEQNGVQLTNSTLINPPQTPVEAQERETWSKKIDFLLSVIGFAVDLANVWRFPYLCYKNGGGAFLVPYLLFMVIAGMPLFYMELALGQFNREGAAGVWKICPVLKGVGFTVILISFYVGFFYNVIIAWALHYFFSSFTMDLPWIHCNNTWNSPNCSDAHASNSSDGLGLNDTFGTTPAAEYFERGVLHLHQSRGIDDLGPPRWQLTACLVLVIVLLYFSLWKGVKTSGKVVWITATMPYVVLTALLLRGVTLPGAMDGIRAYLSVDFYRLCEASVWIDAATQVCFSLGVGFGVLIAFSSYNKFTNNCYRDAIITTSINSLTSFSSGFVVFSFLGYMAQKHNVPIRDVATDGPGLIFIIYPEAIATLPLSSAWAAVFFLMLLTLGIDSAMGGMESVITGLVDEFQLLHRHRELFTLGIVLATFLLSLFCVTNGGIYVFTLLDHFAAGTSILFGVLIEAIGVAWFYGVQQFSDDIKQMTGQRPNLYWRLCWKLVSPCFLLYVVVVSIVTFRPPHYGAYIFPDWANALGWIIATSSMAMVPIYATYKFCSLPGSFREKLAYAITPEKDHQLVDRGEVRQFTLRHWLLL

[3] = target: Norepinephrine transporter (Rattus norvegicus, UniProt Q9WTR4); test: Compound was tested for Inhibition of [3H]NE Uptake in rat parietal/occipital cortex
Chain of Norepinephrine transporter (Q9WTR4 whole entry): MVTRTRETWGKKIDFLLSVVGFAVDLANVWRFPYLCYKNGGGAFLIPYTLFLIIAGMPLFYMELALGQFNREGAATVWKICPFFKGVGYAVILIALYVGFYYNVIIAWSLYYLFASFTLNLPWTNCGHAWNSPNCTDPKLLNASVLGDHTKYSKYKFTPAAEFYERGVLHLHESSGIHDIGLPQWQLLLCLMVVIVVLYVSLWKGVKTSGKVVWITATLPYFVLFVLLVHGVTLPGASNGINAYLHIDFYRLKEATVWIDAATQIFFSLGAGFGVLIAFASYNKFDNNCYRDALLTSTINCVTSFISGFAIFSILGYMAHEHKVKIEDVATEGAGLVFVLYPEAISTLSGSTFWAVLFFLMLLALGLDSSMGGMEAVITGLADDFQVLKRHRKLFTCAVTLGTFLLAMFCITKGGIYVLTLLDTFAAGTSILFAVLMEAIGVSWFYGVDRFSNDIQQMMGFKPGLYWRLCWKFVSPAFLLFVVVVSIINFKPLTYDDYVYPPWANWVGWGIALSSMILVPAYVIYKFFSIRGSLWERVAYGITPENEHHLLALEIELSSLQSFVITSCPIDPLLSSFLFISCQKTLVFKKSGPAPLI
Procedure, shortened: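 [3H]NE uptake used rat parietal/occipital cortex synaptosomes in modified KRH buffer. Drug was preincubated for 30 min at 37 °C, then radiolabel was added for 5 min. Uptake was stopped with cold sodium-free buffer, filtered and counted by liquid scintillation. Specific uptake was defined with 1 uM desipramine.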

[4] = target: Sodium-dependent serotonin transporter (Rattus norvegicus, UniProt P31652); test: Compound was tested for Inhibition of [3H]5-HT Uptake in rat mid brain.; format: tissue-based
Chain of Sodium-dependent serotonin transporter (P31652 whole entry): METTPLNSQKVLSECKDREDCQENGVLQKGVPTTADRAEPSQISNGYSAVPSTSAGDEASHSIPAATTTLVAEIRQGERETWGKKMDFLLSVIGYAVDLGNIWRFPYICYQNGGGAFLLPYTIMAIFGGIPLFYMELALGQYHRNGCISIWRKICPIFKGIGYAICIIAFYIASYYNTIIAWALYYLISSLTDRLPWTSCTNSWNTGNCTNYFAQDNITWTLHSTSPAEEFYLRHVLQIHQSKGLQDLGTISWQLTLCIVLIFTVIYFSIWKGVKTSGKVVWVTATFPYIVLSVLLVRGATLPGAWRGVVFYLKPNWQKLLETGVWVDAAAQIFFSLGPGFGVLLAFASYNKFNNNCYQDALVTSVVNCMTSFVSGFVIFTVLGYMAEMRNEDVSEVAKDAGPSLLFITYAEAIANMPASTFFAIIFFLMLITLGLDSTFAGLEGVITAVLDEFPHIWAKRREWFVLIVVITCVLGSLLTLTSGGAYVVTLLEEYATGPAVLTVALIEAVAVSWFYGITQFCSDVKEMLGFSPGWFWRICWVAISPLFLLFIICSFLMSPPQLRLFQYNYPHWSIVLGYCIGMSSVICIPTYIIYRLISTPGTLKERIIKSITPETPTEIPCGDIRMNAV
Procedure, shortened: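 [3H]5-HT uptake used rat midbrain synaptosomes in modified KRH buffer. Drug was preincubated for 30 min at 37 °C, then tritiated substrate was added for 5 min. Uptake was stopped in cold sodium-free buffer, filtered and counted by scintillation. Specific uptake was defined with 10 uM fluoxetine.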

[5] = target: T1, Sodium-dependent dopamine transporter; test: Inhibition of [3H]DA Uptake at Dopamine transporter in rat cortex was measured by liquid scintillation spectrometry; format: tissue-based
[6] = target: T1, Sodium-dependent dopamine transporter; test: Binding Affinity to cocaine site of Dopamine transporter in caudate nuclei which was homogenized and incubated with [3H]mazindol.
Procedure, shortened: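 Rat striatal membranes, washed in KRH buffer (pH 7.4, with 0.01 mM nialamide) and frozen at −80 °C, thawed at 75–125 ug protein/mL. Incubated with [3H]mazindol plus competitor for 60 min at 4 °C. […] Separated by GF/C filtration and counted by scintillation. IC50 fitted with LIGAND.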

Chain of Sodium-dependent dopamine transporter (Homo sapiens, UniProt Q01959) (Q01959 whole entry): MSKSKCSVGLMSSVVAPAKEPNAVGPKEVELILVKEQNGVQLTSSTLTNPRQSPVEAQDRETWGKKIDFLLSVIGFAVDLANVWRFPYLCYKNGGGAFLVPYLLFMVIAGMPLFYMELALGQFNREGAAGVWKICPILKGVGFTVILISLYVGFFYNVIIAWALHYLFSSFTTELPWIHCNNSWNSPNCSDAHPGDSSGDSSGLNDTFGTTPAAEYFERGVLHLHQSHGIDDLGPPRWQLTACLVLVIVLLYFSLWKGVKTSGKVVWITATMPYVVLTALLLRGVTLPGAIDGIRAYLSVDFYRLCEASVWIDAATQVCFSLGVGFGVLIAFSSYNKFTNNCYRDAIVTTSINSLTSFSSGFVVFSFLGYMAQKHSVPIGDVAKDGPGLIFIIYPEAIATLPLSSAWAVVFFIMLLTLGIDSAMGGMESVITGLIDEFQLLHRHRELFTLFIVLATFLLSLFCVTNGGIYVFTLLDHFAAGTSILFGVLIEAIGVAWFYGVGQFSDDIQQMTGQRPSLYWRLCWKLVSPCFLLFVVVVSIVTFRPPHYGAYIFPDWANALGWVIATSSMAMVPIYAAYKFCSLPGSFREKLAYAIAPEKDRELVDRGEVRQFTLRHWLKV

| Compound | Ki [1] [µM] | Ki [2] [µM] | Ki [3] [µM] | Ki [4] [µM] | Ki [5] [µM] | Ki [6] [µM] |
| --- | --- | --- | --- | --- | --- | --- |
| CN1CCC(O)(c2ccc(Cl)cc2Cl)C([C@@H](O)c2ccc(Cl)cc2Cl)C1 (stereo not given in full) | 4.35 | 7.52 | – | – | – | – |
| Cc1ccc(C2OC(=O)OC3(c4ccc(C)cc4)CCN(C)CC23)cc1 (stereo not given) | – | 9.48 | – | – | – | – |
| CN1CCC(O)(c2ccc(Cl)c(Cl)c2)C(C(=O)c2ccc(Cl)c(Cl)c2)C1 (stereo not given) | 0.0109 | 0.051 | 0.177 | 2.38 | – | – |
| CN1CCC(O)(c2ccccc2)C(C(=O)c2ccccc2)C1 (stereo not given) | – | – | – | – | 2.59 | 4.42 |
| CN1CCC(O)(c2ccc(Cl)cc2Cl)C(C(=O)c2ccc(Cl)cc2Cl)C1 (stereo not given) | – | 5.85 | – | – | – | – |
| Cc1ccc(C(=O)C2CN(C)CCC2(O)c2ccc(C)cc2)cc1 (stereo not given) | – | – | 3.86 | 1.63 | 0.36 | 0.492 |
| CN1CCC(O)(c2ccc(Cl)c(Cl)c2)C([C@@H](O)c2ccc(Cl)c(Cl)c2)C1 (stereo not given in full) | 4.14 | 4.22 | – | – | – | – |
| Cc1ccc([C@H](O)C2CN(C)CCC2(O)c2ccc(C)cc2)cc1 (stereo not given in full) | 10.7 | 15.8 | – | – | – | – |
| CN1CCC(O)(c2ccc(F)cc2)C(C(=O)c2ccc(F)cc2)C1 (stereo not given) [FLAZALONE] | 5.7 | 4.2 | – | – | – | – |
